This is an account of results in ChEMBL document CHEMBL3046507, “Synthesis and herbicidal activities of novel 3-N-substituted amino-6-methyl-4-(3-trifluoromethylphenyl)pyridazine derivatives” (2008).

The test system of assay [1] is Brassica rapa subsp. oleifera. Kind of assay: Herbicidal activity against Brassica rapa subsp. oleifera assessed as inhibition of fresh plant weight at 750 g/ha using postemergence protocol measured after 24 days under green house conditions. The settings on record: post-emergence.
The test system of assay [2] is Spirodela polyrhiza. The assay is described as follows: Inhibition of chlorophyll in Spirodela polyrhiza fronds at 1 ug/mL using light intensity of 45 uE/m2/s measured after 7 days. The format is functional. The settings on record: 168 h. The method, boiled down:
(§1)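 Giant duckweed assay. Compound in DMF dropped onto filter paper, solvent evaporated 15 min, paper placed in flask with 15 mL fresh medium and shaken >10 min. 10 fronds inoculated per flask and grown 7 days at 23-26 °C, 16 h light/8 h dark, ca. 45 µE m^-2 s^-1. DMF plus medium served as control. Chl extracted in 96% ethanol overnight at 4 °C; OD read at 665 and 649 nm; content expressed as percent of control.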

For assay [3], the system named is Digitaria. The assay is described as follows: Herbicidal activity against Digitaria adscendens assessed as inhibition of fresh plant weight at 750 g/ha using postemergence protocol measured after 24 days under green house conditions. The settings on record: in Digitaria adscendens, post-emergence.
Assay [4] has as its system Brassica rapa subsp. oleifera. The assay is described as follows: Herbicidal activity against Brassica rapa subsp. oleifera assessed as inhibition of fresh plant weight at 750 g/ha using preemergence protocol measured after 24 days under green house conditions. The settings on record: pre-emergence.
Assay [5] deals with Amaranthus retroflexus. The assay is described as follows: Herbicidal activity against Amaranthus retroflexus assessed as inhibition of fresh plant weight at 750 g/ha using preemergence protocol measured after 24 days under green house conditions. To be noted: pre-emergence.
For assay [6], the system named is Echinochloa crus-galli. Kind of assay: Herbicidal activity against Echinochloa crus-galli (barnyard grass) assessed as inhibition of fresh plant weight at 750 g/ha using preemergence protocol measured after 24 days under green house conditions. To be noted: pre-emergence.
Assay [7] concerns Digitaria. The assay is described as follows: Herbicidal activity against Digitaria adscendens assessed as inhibition of fresh plant weight at 750 g/ha using preemergence protocol measured after 24 days under green house conditions. To be noted: in Digitaria adscendens, pre-emergence.
In assay [8] the test system is Amaranthus retroflexus. The assay is described as follows: Herbicidal activity against Amaranthus retroflexus assessed as inhibition of fresh plant weight at 750 g/ha using postemergence protocol measured after 24 days under green house conditions. The settings on record: post-emergence.
For assay [9], the system named is Echinochloa crus-galli. The assay is described as follows: Herbicidal activity against Echinochloa crus-galli (barnyard grass) assessed as inhibition of fresh plant weight at 750 g/ha using postemergence protocol measured after 24 days under green house conditions. To be noted: post-emergence.
The test system of assay [10] is Spirodela polyrhiza. The assay is described as follows: Inhibition of chlorophyll in Spirodela polyrhiza fronds at 10 ug/mL using light intensity of 45 uE/m2/s measured after 7 days. The format is functional. The settings on record: 168 h. The method, boiled down:
as §1

Assay [11] has as its system Amaranthus retroflexus. The assay is described as follows: Herbicidal activity against Amaranthus retroflexus assessed as inhibition of fresh plant weight at 300 g/ha using postemergence protocol measured after 24 days under green house conditions. To be noted: post-emergence.
Assay [12] concerns Amaranthus retroflexus. The assay is described as follows: Herbicidal activity against Amaranthus retroflexus assessed as inhibition of fresh plant weight at 600 g/ha using postemergence protocol measured after 24 days under green house conditions. To be noted: post-emergence.
Assay [13] deals with Brassica rapa subsp. oleifera. The assay is described as follows: Herbicidal activity against Brassica rapa subsp. oleifera assessed as inhibition of fresh plant weight at 300 g/ha using postemergence protocol measured after 24 days under green house conditions. The settings on record: post-emergence.
Assay [14] concerns Amaranthus retroflexus. The assay is described as follows: Herbicidal activity against Amaranthus retroflexus assessed as inhibition of fresh plant weight at 150 g/ha using postemergence protocol measured after 24 days under green house conditions. The settings on record: post-emergence.
The test system of assay [15] is Brassica rapa subsp. oleifera. Kind of assay: Herbicidal activity against Brassica rapa subsp. oleifera assessed as inhibition of fresh plant weight at 150 g/ha using postemergence protocol measured after 24 days under green house conditions. The settings on record: post-emergence.
In assay [16] the test system is Brassica rapa subsp. oleifera. Kind of assay: Herbicidal activity against Brassica rapa subsp. oleifera assessed as inhibition of fresh plant weight at 600 g/ha using postemergence protocol measured after 24 days under green house conditions. The settings on record: post-emergence.
The test system of assay [17] is Brassica rapa subsp. oleifera. The assay is described as follows: Herbicidal activity against Brassica rapa subsp. oleifera assessed as inhibition of fresh plant weight at 75 g/ha using postemergence protocol measured after 24 days under green house conditions. To be noted: post-emergence.
Assay [18] deals with Amaranthus retroflexus. The assay is described as follows: Herbicidal activity against Amaranthus retroflexus assessed as inhibition of fresh plant weight at 75 g/ha using postemergence protocol measured after 24 days under green house conditions. To be noted: post-emergence.

What is called inhibition is the percentage by which the read-out fell short of the control. Regarding `Cc1cc(-c2cccc(C(F)(F)F)c2)c(NCc2ccc(Cl)cc2)nn1`, the inhibition at 750 g/ha in assay [1] came out at 27%; in [3] it was 18%; in assay [4], 7%; in assay [5], 3%; in assay [6], 9%; in [7] it was 0%. For the same molecule, the figures for the inhibition at 750 g/ha in [8] and in assay [9] were 44% and 15%, respectively. For the same molecule, the inhibition at 1 µg/mL in [2] stood at 25%. In assay [10], this molecule came in with an inhibition at 10 µg/mL of 85%.

For the molecule `Cc1cccc(Nc2nnc(C)cc2-c2cccc(C(F)(F)F)c2)c1`, the inhibition at 750 g/ha in assay [1] came to 79%; in assay [3], 6%; in assay [4], 18%; in [5] it was 81%; in assay [6], 8%; in assay [7] it was 7%. In addition, the inhibition at 750 g/ha in assay [8] was found to be 64%; in assay [9] it was 29%. The values for the inhibition at 300 g/ha in assay [11] and in assay [13] were 25% and 30%, respectively. Also, the inhibition at 600 g/ha in [12] worked out at 52%; in [16], 42%. The inhibition at 1 µg/mL in assay [2] came out at 100%. The inhibition at 150 g/ha in assay [14] turned out to be 23%; in assay [15] it was 0%. The molecule further yielded an inhibition at 10 µg/mL in assay [10] of 100%.

Take `Cc1ccc(Nc2nnc(C)cc2-c2cccc(C(F)(F)F)c2)cc1`: the inhibition at 750 g/ha was 99% in [1]; 18% in [3]; 82% in assay [4]; 90% in assay [5]; 0% in [6]; 17% in [7]. Also, the results for the inhibition at 750 g/ha in assay [8] and in assay [9] were 85% and 2%, respectively. Moreover, the inhibition at 300 g/ha was 28% in assay [11] and 54% in assay [13]. Also, the inhibition at 600 g/ha in assay [12] and in assay [16] was 59% each time. This molecule also yielded an inhibition at 1 µg/mL in assay [2] of 95%. The inhibition at 150 g/ha in [14] is 17%; in assay [15], 39%. The molecule further returned an inhibition at 10 µg/mL in [10] of 96%.

Consider `Cc1cc(-c2cccc(C(F)(F)F)c2)c(Nc2ccc(F)cc2)nn1`, for which the inhibition at 750 g/ha in [1] stood at 88%; in [3], 0%; in [4] it was 8%; in assay [5], 19%; in assay [6] it was 2%; in assay [7], 0%. Further, the inhibition at 750 g/ha was 85% in [8] and 23% in assay [9]. The inhibition at 300 g/ha turned out to be 55% in [11] and 83% in assay [13]. Besides, the inhibition at 600 g/ha in assay [12] stood at 64%; in [16] it was 93%. This molecule came in with an inhibition at 1 µg/mL in assay [2] of 100%. Further, the results for the inhibition at 75 g/ha in assay [17] and in [18] were 55% and 32%, respectively. In addition, the inhibition at 150 g/ha in assay [14] amounted to 43%; in assay [15], 58%. In addition, in assay [10], the inhibition at 10 µg/mL was 100%.

As for `Cc1cc(-c2cccc(C(F)(F)F)c2)c(Nc2ccc(Cl)cc2)nn1`, the inhibition at 750 g/ha in assay [1] was 100%; in assay [3], 0%; in assay [4], 18%; in [5], 0%; in assay [6], 0%; in assay [7], 0%. Moreover, the inhibition at 750 g/ha in [8] turned out to be 100%; in assay [9], 0%. For the same molecule, the inhibition at 300 g/ha turned out to be 60% in [11] and 89% in assay [13]. Also, the inhibition at 600 g/ha in [12] was 66%; in [16] it was 90%. This molecule also had an inhibition at 1 µg/mL in assay [2] of 87%. The inhibition at 75 g/ha in assay [17] came to 52%; in assay [18] it was 42%. The figures for the inhibition at 150 g/ha in assay [14] and in [15] were 45% and 87%, respectively. Besides, the inhibition at 10 µg/mL in assay [10] was determined as 100%.

Take `Cc1cc(-c2cccc(C(F)(F)F)c2)c(Nc2cccc(C(F)(F)F)c2)nn1`: the inhibition at 750 g/ha in assay [1] is 96%; in assay [3], 0%; in assay [4] it was 0%; in assay [5] it was 0%; in assay [6] it was 0%; in assay [7], 0%. Besides, the inhibition at 750 g/ha stood at 95% in assay [8] and 8% in assay [9]. Moreover, the inhibition at 300 g/ha is 42% in assay [11] and 79% in [13]. Moreover, the inhibition at 600 g/ha in [12] was 54%; in assay [16] it was 88%. Besides, at 1 µg/mL the inhibition in assay [2] was 100%. The inhibition at 75 g/ha in assay [17] was found to be 48%; in [18] it was 32%. Besides, the inhibition at 150 g/ha in assay [14] was 37%; in [15], 72%. Further, testing at 10 µg/mL in assay [10] gave an inhibition of 100%.

Consider `Cc1cc(-c2cccc(C(F)(F)F)c2)c(NCc2ccccc2)nn1`, for which the inhibition at 750 g/ha in [1] stood at 30%; in [3], 23%; in assay [4], 0%; in assay [5] it was 4%; in [6], 0%; in assay [7], 7%. The inhibition at 750 g/ha in assay [8] amounted to 27%; in assay [9], 8%. Testing at 1 µg/mL in assay [2] gave an inhibition of 83%. Moreover, in [10], the inhibition at 10 µg/mL was determined as 86%.

Take `Cc1ccc(CNc2nnc(C)cc2-c2cccc(C(F)(F)F)c2)cc1`: the inhibition at 750 g/ha came to 20% in [1]; 54% in assay [3]; 16% in assay [4]; 31% in [5]; 78% in [6]; 64% in assay [7]. Also, the values for the inhibition at 750 g/ha in assay [8] and in assay [9] were 2% and 0%, respectively. In addition, 1 µg/mL produced 34% inhibition in [2]. The molecule further gave an inhibition at 10 µg/mL in assay [10] of 74%.

On to `COc1ccc(CNc2nnc(C)cc2-c2cccc(C(F)(F)F)c2)cc1`, for which the inhibition at 750 g/ha in assay [1] was 14%; in assay [3] it was 8%; in assay [4], 0%; in assay [5], 2%; in assay [6] it was 22%; in assay [7], 0%. Moreover, the figures for the inhibition at 750 g/ha in assay [8] and in assay [9] were 18% and 0%, respectively. The molecule further had an inhibition at 1 µg/mL in [2] of 51%. Further, the inhibition at 10 µg/mL in [10] turned out to be 84%.

As for `Cc1cc(-c2cccc(C(F)(F)F)c2)c(NCc2ccccc2F)nn1`, the inhibition at 750 g/ha stood at 49% in assay [1]; 24% in assay [3]; 24% in assay [4]; 8% in [5]; 0% in [6]; 0% in [7]. Moreover, the figures for the inhibition at 750 g/ha in assay [8] and in assay [9] were 44% and 10%, respectively. In [2], this molecule registered an inhibition at 1 µg/mL of 77%. Further, the inhibition at 10 µg/mL in [10] worked out at 81%.
